Assays:
[1] = target: 3',5'-cyclic-AMP phosphodiesterase 4B (Homo sapiens, UniProt Q07343); experiment: Inhibition of PDE4B1 expressed in yeast
How it was run: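 Human recombinant PDE4A4, PDE4B1 or PDE4D3 made in galactose-induced […]; dialysed extracts (~4 μg protein) used. Hydrolysis of 15 nM [3H]-cAMP in 50 mM Tris pH 7.5, 8.3 mM MgCl2, 1.7 mM EGTA, final DMSO 5%, 60 min at room temperature. Reaction stopped with SPA beads, then scintillation counted. Compounds tested 10 μM to 10 pM in duplicate; IC50 calculated.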

Blood = experiment: Antiinflammatory activity against LPS-induced TNFalpha production in human whole blood by ELISA; type: functional, tissue-based
How it was run: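 Human whole blood preincubated at 37 °C for 10 min with LPS at final 1 μg/mL; inhibitors in 100% DMSO added at increasing concentrations, blood (LPS-free for controls) incubated 24 h at 37 °C under agitation. Reaction stopped on ice with PBS and centrifugation; serum TNFα measured by sandwich ELISA, TMB substrate, 450 nm. Experiments run 2-3 times, duplicates averaged, given as pg/mL.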

[2] = target: 3',5'-cyclic-AMP phosphodiesterase 4A (Homo sapiens, UniProt P27815); experiment: Inhibition of PDE4A4 expressed in yeast
Chain of 3',5'-cyclic-AMP phosphodiesterase 4A (P27815 whole entry): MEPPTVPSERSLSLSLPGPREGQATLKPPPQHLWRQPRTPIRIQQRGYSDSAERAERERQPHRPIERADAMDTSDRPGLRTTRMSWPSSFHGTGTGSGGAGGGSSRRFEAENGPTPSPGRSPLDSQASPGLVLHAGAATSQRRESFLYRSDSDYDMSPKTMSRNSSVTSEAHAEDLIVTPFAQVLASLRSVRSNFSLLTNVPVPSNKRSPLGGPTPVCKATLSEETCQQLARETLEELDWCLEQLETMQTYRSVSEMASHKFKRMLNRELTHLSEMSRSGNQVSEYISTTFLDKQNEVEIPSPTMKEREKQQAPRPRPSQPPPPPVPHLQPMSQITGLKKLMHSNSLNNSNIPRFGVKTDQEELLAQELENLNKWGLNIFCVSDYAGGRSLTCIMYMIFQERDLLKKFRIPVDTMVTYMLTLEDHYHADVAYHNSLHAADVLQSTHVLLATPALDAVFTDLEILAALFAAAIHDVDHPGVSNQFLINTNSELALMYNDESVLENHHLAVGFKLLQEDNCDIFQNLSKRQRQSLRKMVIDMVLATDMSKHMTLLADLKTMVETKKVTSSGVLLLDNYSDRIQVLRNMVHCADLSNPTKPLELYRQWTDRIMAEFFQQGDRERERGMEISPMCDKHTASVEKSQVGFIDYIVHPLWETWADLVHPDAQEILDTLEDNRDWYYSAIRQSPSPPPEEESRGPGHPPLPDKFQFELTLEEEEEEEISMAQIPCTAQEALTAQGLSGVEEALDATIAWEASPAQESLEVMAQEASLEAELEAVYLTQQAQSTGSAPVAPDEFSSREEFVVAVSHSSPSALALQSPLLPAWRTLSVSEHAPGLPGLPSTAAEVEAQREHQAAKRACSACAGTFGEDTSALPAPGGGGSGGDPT

[3] = target: 3',5'-cyclic-AMP phosphodiesterase 4D (Homo sapiens, UniProt Q08499); experiment: Inhibition of PDE4D3 expressed in yeast
Chain of 3',5'-cyclic-AMP phosphodiesterase 4D (Q08499 whole entry): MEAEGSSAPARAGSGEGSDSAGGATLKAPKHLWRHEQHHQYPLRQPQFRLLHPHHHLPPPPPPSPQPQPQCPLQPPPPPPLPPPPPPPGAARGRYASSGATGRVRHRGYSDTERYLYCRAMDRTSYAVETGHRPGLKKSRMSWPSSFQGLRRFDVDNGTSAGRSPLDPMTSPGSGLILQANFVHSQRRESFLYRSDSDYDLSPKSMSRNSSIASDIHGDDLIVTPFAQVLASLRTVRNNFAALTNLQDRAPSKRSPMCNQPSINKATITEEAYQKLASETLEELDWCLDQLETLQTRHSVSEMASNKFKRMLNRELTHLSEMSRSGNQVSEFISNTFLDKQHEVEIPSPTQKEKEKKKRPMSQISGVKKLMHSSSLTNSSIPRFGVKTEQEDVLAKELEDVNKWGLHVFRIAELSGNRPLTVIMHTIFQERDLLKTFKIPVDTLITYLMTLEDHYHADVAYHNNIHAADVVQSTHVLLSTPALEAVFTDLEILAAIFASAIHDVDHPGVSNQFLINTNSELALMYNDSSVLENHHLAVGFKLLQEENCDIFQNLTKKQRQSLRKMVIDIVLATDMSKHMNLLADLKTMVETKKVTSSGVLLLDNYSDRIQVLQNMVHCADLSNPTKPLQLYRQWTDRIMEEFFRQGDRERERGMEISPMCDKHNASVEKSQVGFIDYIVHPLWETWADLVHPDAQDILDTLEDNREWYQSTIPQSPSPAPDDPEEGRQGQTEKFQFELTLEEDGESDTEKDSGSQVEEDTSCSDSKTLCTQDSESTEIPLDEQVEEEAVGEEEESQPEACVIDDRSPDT

[4] = Apparent permeability from apical to basolateral side of human Caco-2 cells; type: ADME, cell-based
How it was run: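 Caco-2 cells seeded at 500 000 cells/well on collagen-coated PET membranes (1 μm pores), differentiated and used six days post-seeding. Compound applied in HBSS with 10 mM Hepes and 25 mM glucose, pH 7.4, at most 1% DMSO, on the apical side. Samples taken after 3 h and analysed by HPLC-UV. [3H]mannitol 115 nM served as integrity control.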

Chain of 3',5'-cyclic-AMP phosphodiesterase 4B (Q07343 whole entry): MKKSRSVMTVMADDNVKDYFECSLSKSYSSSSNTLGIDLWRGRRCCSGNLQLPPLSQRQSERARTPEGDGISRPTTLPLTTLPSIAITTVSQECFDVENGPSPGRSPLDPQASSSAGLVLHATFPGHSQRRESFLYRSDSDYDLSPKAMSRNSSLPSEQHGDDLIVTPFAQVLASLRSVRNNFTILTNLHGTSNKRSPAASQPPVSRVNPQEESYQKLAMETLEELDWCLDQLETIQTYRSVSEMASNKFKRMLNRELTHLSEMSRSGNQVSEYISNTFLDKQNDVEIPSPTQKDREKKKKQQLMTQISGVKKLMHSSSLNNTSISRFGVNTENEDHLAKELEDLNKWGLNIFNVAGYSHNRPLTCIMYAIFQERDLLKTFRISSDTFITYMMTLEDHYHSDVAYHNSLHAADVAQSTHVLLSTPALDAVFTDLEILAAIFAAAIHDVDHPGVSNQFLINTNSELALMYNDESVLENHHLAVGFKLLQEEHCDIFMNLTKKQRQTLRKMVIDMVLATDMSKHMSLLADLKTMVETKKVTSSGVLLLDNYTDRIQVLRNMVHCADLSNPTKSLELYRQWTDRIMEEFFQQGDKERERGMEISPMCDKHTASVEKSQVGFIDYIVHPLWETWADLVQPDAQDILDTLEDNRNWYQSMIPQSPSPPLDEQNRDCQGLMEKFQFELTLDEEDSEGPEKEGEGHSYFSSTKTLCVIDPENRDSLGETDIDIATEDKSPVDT

IC50 [1] | IC50 (Blood) | IC50 [2] | IC50 [3] | Papp A→B [4] | SMILES
3700 nM | 3270 nM | – | – | – | CN1Cc2c(N3CCOCC3)nc3sc4c(NCCN5CCOCC5)ncnc4c3c2CC1(C)C
51 nM | – | – | – | – | CNc1nc2sc3c(NCCN4CCOCC4)ncnc3c2c2c1COC(C)(C)C2
11 nM | 2040 nM | 19 nM | 13 nM | – | CC1(C)CCc2c(N3CCOCC3)nc3sc4c(NCc5ccncc5)ncnc4c3c2C1
21 nM | 2150 nM | 18 nM | 61 nM | – | CC1(C)CCc2c(N3CCOCC3)nc3sc4c(NCCCN5CCCC5=O)ncnc4c3c2C1
2.8 nM | 327 nM | 6.4 nM | 1.8 nM | – | CC1(C)CCc2c(N3CCOCC3)nc3sc4c(N(CCO)CCN5CCOCC5)ncnc4c3c2C1
3.6 nM | 381 nM | 4.5 nM | 32 nM | – | CC1(C)CCc2c(N3CCOCC3)nc3sc4c(NCc5cccnc5)ncnc4c3c2C1
45 nM | 261 nM | 20 nM | 25 nM | 21.9 ×10⁻⁶ cm/s | CN(C)c1nc2sc3c(NCCN4CCOCC4)ncnc3c2c2c1COC(C)(C)C2
167 nM | – | – | – | – | CC1(C)Cc2c(c(N3CCOCC3)nc3sc4c(NCCCN5CCCC5=O)ncnc4c23)CO1
95 nM | – | – | – | – | CN1CCN(c2nc3sc4c(NCCN5CCOCC5)ncnc4c3c3c2CCC(C)(C)C3)CC1
22 nM | 1020 nM | 97 nM | 128 nM | – | CC1(C)Cc2c(c(N3CCOCC3)nc3sc4c(NCc5ccncc5)ncnc4c23)CO1
274 nM | – | – | – | – | CC1(C)CCc2c(N3CCOCC3)nc3sc4c(NCCN5CCOCC5)ncnc4c3c21
37 nM | 912 nM | 97 nM | 34 nM | – | Cc1nc2sc3c(NCCN4CCOCC4)ncnc3c2c2c1CCC(C)(C)C2
13 nM | 537 nM | 23 nM | 39 nM | – | CC1(C)Cc2c(c(N3CCOCC3)nc3sc4c(N(CCO)CCN5CCOCC5)ncnc4c23)CO1
1200 nM | – | – | – | – | CN1CCN(c2nc3sc4c(NCCN5CCOCC5)ncnc4c3c3c2COC(C)(C)C3)CC1
4.5 nM | 401 nM | 5 nM | 19 nM | – | CC1(C)Cc2c(c(N3CCOCC3)nc3sc4c(N(CCN5CCOCC5)Cc5cccnc5)ncnc4c23)CO1
284 nM | – | – | – | – | CC1(C)Cc2c(c(N3CCOCC3)nc3sc4c(NCCN5CCCCC5)ncnc4c23)CO1

IC50 [1] | IC50 (Blood) | IC50 [2] | IC50 [3] | Papp A→B [4] | SMILES
90 nM | 2040 nM | – | – | – | CCC1(C)Cc2c(c(N3CCOCC3)nc3sc4c(NCCN5CCOCC5)ncnc4c23)CO1 (stereo not given)
2.9 nM | 1370 nM | 74 nM | 4.6 nM | – | CC1(C)CCc2c(N3CCOCC3)nc3sc4c(NCCN5CCOCC5)ncnc4c3c2C1
213 nM | – | – | – | – | COc1ccccc1CNc1ncnc2c1sc1nc(N3CCOCC3)c3c(c12)CC(C)(C)CC3
1770 nM | – | – | – | – | c1nc(NCCN2CCOCC2)c2sc3nc(N4CCOCC4)c4c(c3c2n1)CCOC4
333 nM | – | – | – | – | CC1(C)Cc2c(N3CCOCC3)nc3sc4c(NCCN5CCOCC5)ncnc4c3c2C1
– | 1480 nM | – | – | – | COc1ccc(C2CNC(=O)C2)cc1OC1CCCC1 (stereo not given) [ROLIPRAM]
40 nM | 1190 nM | 67 nM | 119 nM | – | COc1ccccc1CNc1ncnc2c1sc1nc(N3CCOCC3)c3c(c12)CC(C)(C)OC3
7.2 nM | 1280 nM | 6.7 nM | 39 nM | 0.4 ×10⁻⁶ cm/s | CC(C)Cc1nc2sc3c(NCCN4CCOCC4)ncnc3c2c2c1CCC(C)(C)C2
865 nM | – | – | – | – | CN(Cc1ccccc1)c1nc2sc3c(NCCN4CCOCC4)ncnc3c2c2c1CCC(C)(C)C2
9.9 nM | 233 nM | 18 nM | 4.2 nM | 13.7 ×10⁻⁶ cm/s | CNc1nc2sc3c(NCCN4CCOCC4)ncnc3c2c2c1CCC(C)(C)C2
3.8 nM | 1090 nM | 5.4 nM | 7.9 nM | – | CC1(C)CCc2c(-c3ccco3)nc3sc4c(NCCN5CCOCC5)ncnc4c3c2C1
2.9 nM | 1240 nM | 9 nM | 3.1 nM | – | CC1(C)CCc2c(-c3ccoc3)nc3sc4c(NCCN5CCOCC5)ncnc4c3c2C1
26 nM | 235 nM | 63 nM | 604 nM | – | CC1(C)Cc2c(c(N3CCOCC3)nc3sc4c(NCCN5CCOCC5)ncnc4c23)CO1
8.05 nM | 655 nM | 43 nM | 11 nM | – | CC1(C)CCc2c(N3CCCC3)nc3sc4c(NCCN5CCOCC5)ncnc4c3c2C1
5.7 nM | 639 nM | 48 nM | 52 nM | – | CC1(C)Cc2c(c(N3CCOCC3)nc3sc4c(NCc5cccnc5)ncnc4c23)CO1

From ChEMBL document CHEMBL1255195, “Synthesis and biological activity of pyrido[3',2':4,5]thieno[3,2-d]pyrimidines as phosphodiesterase type 4 inhibitors” (J Med Chem, 2010)
